# Source: paper PMC3079392 (The Biochemical journal, 2008)
# Entries after “also recorded” stand apart in the source; their conditions may differ. Like-named read-outs stand apart in the source and are kept apart here.
# Experiments:
# 110δ = details: cited from earlier work
# [1] = system: PKB/Akt (S473) and S6 (S235,236) phosphorylation; experiment: Western blot of PI3K signaling; type: cell-based; details: for Temporal inhibition of PKB/Akt and S6 phosphorylation: 1 μM, 1, 6 and 24 h
# [2] = cited from earlier work
# [3] = system: phospho-PKB/Akt (Ser-473); experiment: Western blot of phospho-PKB/Akt; type: cell-based; details: 1 h; for Increase in PKB phosphorylation induced by siRNA to PTEN: MDA-MB-231 cells with PTEN siRNA, 1 μM; for Inhibition of PKB/Akt phosphorylation: MDA-MB-468 and BT549 cells (PTEN mutant), 0.5, 1 and 10 μM
# phospho-S6 (Ser-235,236) = experiment: Western blot of phospho-S6; type: cell-based; details: 1 h
# In short: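 Cells in 6-well plates (80% confluence) exposed to test compound at 0.5, 1 or 10 μM for 1 h, then scraped into NP40 lysis buffer with phosphatase and protease inhibitors. Detected by HRP secondary and ECL; bands quantified densitometrically.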
# phospho-S6 = experiment: Phospho-S6 immunofluorescence, Cellomics arrayscan; type: cell-based; details: 1 μM; for S6 phosphorylation following treatment: Hs578t cells, up to 24 h; for Inhibition of S6 phosphorylation by immunofluorescence: 1 h
# In short: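 Cells in 96-well plates; SKBr3 treated 18 h after plating with 1 μM test compound for 1 or 24 h, Hs578t for 24 h. Fixed in 4% paraformaldehyde 15 min, permeabilized in 0.2% Triton X-100 5 min, then blocked in 1% BSA 20 min. Anti-phospho-S6 1 h, fluorescent secondary 1 h, Hoechst. Cytoplasmic intensity (Hoechst-defined nuclear ring) measured on Cellomics ArrayScan, averaged over 200 cells; secondary-only control.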
# breast cancer cell lines [4] = experiment: Cell number by counting Hoechst-stained nuclei; type: cell-based
# In short: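 Cells plated in 96-well dishes; test compound added the next day, with medium and fresh compound replaced every 24 h, for 48 h (or 1 μM for 24, 48 and 72 h). Cells then fixed and permeabilized, and nuclei stained with Hoechst. Nuclei counted on a Cellomics ArrayScan reader.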
# breast cancer cell lines [5] = experiment: Flow cytometry DNA content; type: cell-based; details: for Effects on DNA content: MCF10A, BT474, MDA-MB-231 and MDA-MB-468 cells; for Sub-G1 population (less than 2n DNA content): SKBR3 cells, 24 h
# In short: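 Cells in 6-well plates (80% confluence) treated with test compound: SKBr3 at several concentrations for 24 h; others at 1 μM for 24, 48 or 72 h with fresh compound every 24 h. Adherent plus floating cells pooled and fixed in 70% ethanol. Stained with propidium iodide 10 μg/ml plus RNase A 0.1 mg/ml; 10,000 cells analysed by flow cytometry. Sub-G1 scored as <2n DNA content.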
# breast cancer cell lines [6] = experiment: Flow cytometry DNA content with nocodazole protocol; type: cell-based
# p110α/p85α = details: read-out: In-vitro IC50 p110α/p85α; cited from earlier work
# p110δ/p85α = details: read-out: In-vitro IC50 p110δ/p85α; cited from earlier work
# [7] = MDA-MB-231 cells, 0.5, 1 and 10 μM
# [8] = mutant Ras cell lines MDA-MB-231 and Hs578t, 1 μM PI3K inhibitor, 100 nM rapamycin, nocodazole protocol
# [9] = MCF10A, BT474, SKBR3, BT20, T47D, MCF7 and HS578t, 0.5, 1 and 10 μM, 1 h
# [10] = MDA-MB-468 cells, 0.5 and 1 μM, 48 h
# [11] = five other cell lines, 0.5 and 1 μM, 48 h
# [12] = MDA-MB-468 cells (PTEN mutant), 1 μM, nocodazole 70 ng/ml
smiles,measurement,setting,value
Cc1ccccc1-n1c(Cn2cnc3c(N)ncnc32)nc2cccc(C)c2c1=O [IC87114],Selectivity for 110δ vs. all other PI3K family members,110δ,> 100 fold
O=c1cc(N2CCOCC2)oc2c(-c3ccccc3)cccc12 [LY294002],Inhibition of PI3K signaling,[1]; all cell lines examined,effective at inhibiting PI3K signaling in all cell lines examined
same,Toxicity when administered systemically in vivo,[2]; in vivo,toxic when administered systemically in vivo
Oc1cccc(-c2nc(N3CCOCC3)c3oc4ncccc4c3n2)c1 [PI-103],Increase in PKB phosphorylation induced by siRNA to PTEN,[3],abrogated
same,Inhibition of S6 phosphorylation,"phospho-S6 (Ser-235,236); [7]",still sensitive
same,Inhibition of PKB/Akt and S6 phosphorylation,[1],equipotent; also recorded: more potent than PIK-75
same,S6 phosphorylation following treatment,phospho-S6,remained inhibited
same,Inhibition of S6 phosphorylation by immunofluorescence,phospho-S6; SKBr3 cells,inhibit S6 phosphorylation
same,Effect on cell number,"breast cancer cell lines [4]; BT549 and Hs578t cells, 1 μM",resistant to cell number decreases
same,Effects on DNA content,"breast cancer cell lines [5]; 1 μM, 24, 48 and 72 h","Neither PI-103, TGX-286 or PIK-108 showed strong effects"
same,Sub-G1 population (less than 2n DNA content),breast cancer cell lines [5],did not induce such an effect
same,G1 arrest,"breast cancer cell lines [6]; BT474 and MCF10A cells, 1 μM, nocodazole 70 ng/ml",induced a G1 arrest
same,G1 arrest,"breast cancer cell lines [6]; MDA-MB-231 and MDA-MB-468 cells, 1 μM, nocodazole 70 ng/ml",not in MDA-MB-231 cells or in MDA-MB-468 cells
same,G1 arrest,breast cancer cell lines [6]; [8],marked insensitivity
Cc1ccc([N+](=O)[O-])cc1S(=O)(=O)N(C)/N=C/c1cnc2ccc(Br)cn12 [PIK-75],Inhibition of S6 phosphorylation,"phospho-S6 (Ser-235,236); [7]",still sensitive
same,Temporal inhibition of PKB/Akt and S6 phosphorylation,[1]; BT549 cells,transient inhibition
same,Inhibition of PKB/Akt and S6 phosphorylation,[1]; [9],equipotent
same,Temporal inhibition of PKB/Akt and S6 phosphorylation,"[1]; T47D, MCF10A, BT20 cells",sustained
same,S6 phosphorylation following treatment,phospho-S6,rapidly recovered to untreated levels
same,Duration of inhibition of S6 phosphorylation by immunofluorescence,"phospho-S6; SKBr3 cells, 1 and 24 h",sustained
same,Inhibition of S6 phosphorylation by immunofluorescence,phospho-S6; SKBr3 cells,inhibit S6 phosphorylation
same,Effect on cell number,"breast cancer cell lines [4]; Hs578t cells, 48 h of treatment",strongly inhibited cell number
same,Loss of cell number,"breast cancer cell lines [4]; eight cell lines, 1 μM, 24, 48 and 72 h",greatest ability to induce loss of cell number
same,Sub-G1 population,"breast cancer cell lines [5]; BT474 (rapid), MCF10A and MDA-MB-468 (delayed), 1 μM, 24, 48 and 72 h",induced a large sub-G1 population
same,DNA content,"breast cancer cell lines [5]; MDA-MB-231 cells, 1 μM, 24, 48 and 72 h",strong accumulation of cells with a 4n DNA content
same,Sub-G1 population (less than 2n DNA content),breast cancer cell lines [5],induced a significant sub-G1 population
Cc1cc([C@H](C)Nc2ccccc2)c2oc(N3CCOCC3)cc(=O)c2c1 [PIK-108],Increase in PKB phosphorylation induced by siRNA to PTEN,[3],abrogated
same,Inhibition of PKB/Akt phosphorylation,[3],able to inhibit the phosphorylation of PKB/Akt
same,Inhibition of PKB/Akt and S6 phosphorylation,[1]; [9],ineffective
same,Inhibition of S6 phosphorylation by immunofluorescence,phospho-S6; SKBr3 cells,only a minimal inhibition
same,Effect on cell number,breast cancer cell lines [4]; BT549 cells,did not exhibit these responses to cell number
same,Effect on cell number,breast cancer cell lines [4]; [10],dose-dependent reduction in cell number
same,Effect on cell number,breast cancer cell lines [4]; [11],broadly unaffected
same,Effects on DNA content,"breast cancer cell lines [5]; 1 μM, 24, 48 and 72 h","Neither PI-103, TGX-286 or PIK-108 showed strong effects"
same,G1 arrest,breast cancer cell lines [6]; [12],G1 arrest was uniquely observed; also recorded: partial G1 arrest
Cc1cc(C(C)Nc2ccccc2)c2oc(-c3ccncc3)cc(=O)c2c1 (stereo not shown) [TGX-286],Inhibition of PKB/Akt phosphorylation,[3],able to inhibit the phosphorylation of PKB/Akt
same,Inhibition of PKB/Akt and S6 phosphorylation,[1]; [9],ineffective
same,Inhibition of S6 phosphorylation by immunofluorescence,phospho-S6; SKBr3 cells,only a minimal inhibition
same,Effect on cell number,breast cancer cell lines [4]; BT549 cells,did not exhibit these responses to cell number
same,Effect on cell number,breast cancer cell lines [4]; [10],dose-dependent reduction in cell number
same,Effect on cell number,breast cancer cell lines [4]; [11],broadly unaffected
same,Effects on DNA content,"breast cancer cell lines [5]; 1 μM, 24, 48 and 72 h","Neither PI-103, TGX-286 or PIK-108 showed strong effects"
same,G1 arrest,breast cancer cell lines [6]; [12],G1 arrest was uniquely observed
N#CC(=C(/N)Sc1ccccc1N)/C(C#N)=C(/N)Sc1ccccc1N [U0126],G1 arrest,"breast cancer cell lines [6]; all cell lines examined, 10 μM U0126, nocodazole protocol",caused a G1 arrest in all cell lines examined
Cc1ccc(-c2c(C(=O)CF)n(CCCO)c3ncnc(N)c23)cc1 [fmk],Effect on cell cycle arrest,breast cancer cell lines [6]; MDA-MB-231 cells (Fig. 5C),not sufficient to cause any effect on cell cycle arrest
CO[C@H]1C[C@@H]2CC[C@@H](C)[C@@](O)(O2)C(=O)C(=O)N2CCCC[C@H]2C(=O)O[C@H]([C@H](C)C[C@@H]2CC[C@@H](O)[C@H](OC)C2)CC(=O)[C@H](C)/C=C(\C)[C@@H](O)[C@@H](OC)C(=O)[C@H](C)C[C@H](C)/C=C/C=C/C=C/1C [rapamycin],Inhibition of S6 phosphorylation,"phospho-S6 (Ser-235,236); WT Ras cell lines BT-474 and BT20",sufficient to fully inhibit S6 phosphorylation
same,Inhibition of S6 phosphorylation,"phospho-S6 (Ser-235,236); mutant Ras MDA-MD-231 cell line",residual phosphorylation of S6
same,G1 arrest,"breast cancer cell lines [6]; all cells expressing WT Ras, 100 nM rapamycin, nocodazole protocol",caused a G1 arrest (to varying degrees)
same,G1 arrest,breast cancer cell lines [6]; [8],ineffective at causing a G1 arrest
COC[C@H]1OC(=O)c2coc3c2[C@@]1(C)C1=C(C3=O)[C@@H]2CCC(=O)[C@@]2(C)C[C@H]1OC(C)=O [wortmannin],Toxicity when administered systemically in vivo,[2],toxic when administered systemically in vivo
